Molecules are shown by their SMILES. ≈ marks a conversion by molar mass, not a printed value. Calls of active or inactive are those of the source.

Seven compounds from ChEMBL document CHEMBL4834419 (J Med Chem, 2021) can be followed below.

Data set [1] deals with T1, Retinoic acid receptor RXR-alpha (Homo sapiens) (UniProt P19793).
T1 sequence (whole entry): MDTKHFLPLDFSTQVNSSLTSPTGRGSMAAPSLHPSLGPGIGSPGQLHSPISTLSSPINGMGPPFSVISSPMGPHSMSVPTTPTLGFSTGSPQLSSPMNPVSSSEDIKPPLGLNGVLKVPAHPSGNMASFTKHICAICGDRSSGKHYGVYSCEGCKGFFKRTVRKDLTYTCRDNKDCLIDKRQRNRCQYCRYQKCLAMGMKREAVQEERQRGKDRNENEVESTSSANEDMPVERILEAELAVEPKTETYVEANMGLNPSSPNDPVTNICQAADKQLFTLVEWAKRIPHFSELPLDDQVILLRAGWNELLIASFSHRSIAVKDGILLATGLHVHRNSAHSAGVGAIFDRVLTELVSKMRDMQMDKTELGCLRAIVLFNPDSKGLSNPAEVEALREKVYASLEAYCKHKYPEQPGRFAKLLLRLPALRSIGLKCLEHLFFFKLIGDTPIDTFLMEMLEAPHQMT
Kind of data set: (§1) Agonist activity at human RXRalpha transfected in human HEK293T cells co-expressing pFR/pRL-Luc incubated for 14 to 16 hrs by hybrid reporter gene assay. The data set is classed as cell-based. To be noted: time 14-16 hrs.

The target of data set [2] is T2, Retinoic acid receptor RXR-beta (Homo sapiens) (UniProt P28702).
T2 sequence (whole entry): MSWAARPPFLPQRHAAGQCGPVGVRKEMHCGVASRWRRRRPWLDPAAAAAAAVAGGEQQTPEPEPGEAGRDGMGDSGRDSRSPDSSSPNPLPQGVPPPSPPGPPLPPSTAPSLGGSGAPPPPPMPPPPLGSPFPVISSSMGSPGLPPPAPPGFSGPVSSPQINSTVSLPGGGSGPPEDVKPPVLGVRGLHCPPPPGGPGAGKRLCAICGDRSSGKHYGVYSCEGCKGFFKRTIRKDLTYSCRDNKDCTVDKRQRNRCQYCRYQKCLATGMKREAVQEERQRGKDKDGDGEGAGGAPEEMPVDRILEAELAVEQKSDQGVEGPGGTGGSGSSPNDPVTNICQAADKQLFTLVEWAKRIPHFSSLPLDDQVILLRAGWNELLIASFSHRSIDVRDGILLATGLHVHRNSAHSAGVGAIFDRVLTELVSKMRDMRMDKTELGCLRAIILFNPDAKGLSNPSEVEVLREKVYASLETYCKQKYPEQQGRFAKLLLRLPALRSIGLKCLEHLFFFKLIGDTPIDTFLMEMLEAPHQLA
Kind of data set: (§2) Agonist activity at human RXRbeta transfected in human HEK293T cells co-expressing pFR/pRL-Luc incubated for 14 to 16 hrs by hybrid reporter gene assay. The data set is classed as cell-based. To be noted: time 14-16 hrs. A general note: Reporter assays use an easily measured gene product as a stand-in for the process of interest.

Data set [3] concerns the target T1, Retinoic acid receptor RXR-alpha (Homo sapiens). Description: Agonist activity at human RXRalpha transfected in human HEK293T cells co-expressing pFR/pRL-Luc at 30 uM incubated for 14 to 16 hrs by hybrid reporter gene assay. The settings on record: time 14-16 hrs. The class given is cell-based. A digest of the protocol: (§3)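 Gal4 hybrid reporter assay in HEK293T cells, seeded 24 h before transfection (Lipofectamine LTX, Opti-MEM) with pFR-Luc, pRL-SV40 and pFA-CMV plasmid carrying the hinge region and LBD of the human receptor. After 5 h, compound added in 0.1% DMSO, with 0.1% DMSO alone as untreated control. Dual-Glo luciferase read after 14−16 h; firefly/renilla normalized; duplicates, ≥2 independent experiments.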

Data set [4] addresses T2, Retinoic acid receptor RXR-beta (Homo sapiens). Kind of data set: Agonist activity at human RXRbeta transfected in human HEK293T cells co-expressing pFR/pRL-Luc at 30 uM incubated for 14 to 16 hrs by hybrid reporter gene assay. The class given is cell-based. The settings on record: time 14-16 hrs. The method, boiled down:
as §3

Data set [5] has as its target T3, Retinoic acid receptor RXR-gamma (Homo sapiens) (UniProt P48443).
T3 sequence (whole entry): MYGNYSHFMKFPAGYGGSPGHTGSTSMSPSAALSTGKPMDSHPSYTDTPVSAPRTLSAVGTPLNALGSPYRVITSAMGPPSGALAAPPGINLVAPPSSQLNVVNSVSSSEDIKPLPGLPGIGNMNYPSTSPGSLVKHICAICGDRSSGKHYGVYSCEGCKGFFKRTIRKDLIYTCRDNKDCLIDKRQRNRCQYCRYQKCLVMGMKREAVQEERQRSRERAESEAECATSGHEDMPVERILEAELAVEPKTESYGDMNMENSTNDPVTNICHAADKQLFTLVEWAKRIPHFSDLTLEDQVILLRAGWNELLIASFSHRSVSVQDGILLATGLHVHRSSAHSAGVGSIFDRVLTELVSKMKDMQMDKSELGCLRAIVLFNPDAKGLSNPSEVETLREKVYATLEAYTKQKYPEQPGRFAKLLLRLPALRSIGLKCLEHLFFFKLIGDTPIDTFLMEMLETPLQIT
Description: Agonist activity at human RXRgamma transfected in human HEK293T cells co-expressing pFR/pRL-Luc at 30 uM incubated for 14 to 16 hrs by hybrid reporter gene assay. The data set is classed as cell-based. The settings on record: time 14-16 hrs. The method, boiled down: as §3

Data set [6] deals with T4, Retinoic acid receptor RXR-alpha (Homo sapiens, UniProt P19793).
T4 sequence (P19793 whole entry): T1 sequence (whole entry)
The data set is described as §1. The class given is cell-based.

In data set [7] the target is T5, Retinoic acid receptor RXR-beta (Homo sapiens, UniProt P28702).
T5 sequence (P28702 whole entry): T2 sequence (whole entry)
The description is as §2. The data set is classed as cell-based.

In data set [8] the target is T3, Retinoic acid receptor RXR-gamma (Homo sapiens). Description: Agonist activity at human RXRgamma transfected in human HEK293T cells co-expressing pFR/pRL-Luc at 50 uM incubated for 14 to 16 hrs by hybrid reporter gene assay. The data set is classed as cell-based. The settings on record: time 14-16 hrs. A digest of the protocol:
as §3

In data set [9] the target is T6, Retinoic acid receptor RXR-gamma (Homo sapiens, UniProt P48443).
T6 sequence (P48443 whole entry): T3 sequence (whole entry)
Description: Agonist activity at human RXRgamma transfected in human HEK293T cells co-expressing pFR/pRL-Luc incubated for 14 to 16 hrs by hybrid reporter gene assay. The class given is cell-based.

A short description of data set [10]: Aqueous solubility of compound in pH 8 phosphate buffer incubated for 1 hr by HPLC analysis. The class given is physicochemical. A digest of the protocol: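 Solubility was measured with 3 mg compound in 2 mL 0.1 M phosphate buffer, pH 8, shaken 1 h at 37 °C. The mixture was pressed through a Uniprep filter and the dissolved compound in the filtrate quantified by HPLC against an external calibration; three independent experiments.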

Data set [11] can be described thus: Metabolic stability in Sprague-Dawley rat liver microsomes assessed as compound degradation at 10 uM incubated for 60 min by HPLC analysis. The settings on record: 1 h. The data set is classed as ADME. The method, boiled down:
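Compound at 10 μM final in 0.1 M phosphate, pH 7.4, was preincubated 5 min at 37 °C with an NADPH-regenerating system. Sprague-Dawley rat liver microsomes were then added. Reactions were stopped with ice-cold methanol at 0, 15, 30 and 60 min and remaining compound quantified by HPLC against an external calibration. Controls: no NADPH, heat-inactivated microsomes. Three independent experiments.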
On the technique in general: Microsomes from liver hold many membrane-bound enzymes, among them those of drug oxidation.

In data set [12] the target is T7, Nuclear receptor subfamily 1 group I member 3 (Homo sapiens, UniProt Q14994).
T7 sequence (Q14994 whole entry): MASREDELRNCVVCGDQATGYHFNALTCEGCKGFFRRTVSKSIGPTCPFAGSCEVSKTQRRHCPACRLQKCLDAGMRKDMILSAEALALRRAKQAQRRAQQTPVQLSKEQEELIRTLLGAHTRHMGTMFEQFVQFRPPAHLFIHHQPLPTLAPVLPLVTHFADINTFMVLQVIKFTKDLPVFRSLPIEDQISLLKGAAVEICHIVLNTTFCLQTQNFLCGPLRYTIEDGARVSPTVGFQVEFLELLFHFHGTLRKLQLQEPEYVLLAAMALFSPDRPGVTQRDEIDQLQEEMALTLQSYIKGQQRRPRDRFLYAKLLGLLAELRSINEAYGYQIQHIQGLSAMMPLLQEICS
Kind of data set: Agonist activity against human CAR in human HEK293T cells co-expressing pFR/pRL-Luc assessed as receptor activation at 10 uM incubated for 14 to 16 hrs by hybrid reporter gene assay relative to bexarotene. The settings on record: time 14-16 hrs. The class given is cell-based. A digest of the protocol: as §3

The nature of data set [13]: Half life in mouse at 10 mg/kg, po. The class given is ADME, organism-based. To be noted: in vivo. A digest of the protocol:
(§4)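 Mice, n = 3, received a single oral dose of 10 mg/kg in water with 1% hydroxypropyl methylcellulose/Tween 80 (99:1). Tail-vein blood was drawn at 30 and 60 min and tissue collected at 3 h. Compound was quantified by LC−MS and PK derived by noncompartmental analysis.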

A short description of data set [14]: Cmax in mouse at 10 mg/kg, po. On the set-up: route oral, dose 10 mg/kg. To be noted: in vivo. The class given is ADME, organism-based. A digest of the protocol: as §4
Data set [15] concerns HepG2. Description: Cytotoxicity against human HepG2 cells assessed as reduction in cell viability up to 100 uM incubated for 48 hrs by WST-1 assay. The data set is classed as cell-based. The settings on record: hepg2, 48 h. The method, boiled down: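 HepG2 cells were seeded at 3 × 10⁴/well and grown 24 h. Medium was then switched to DMEM with 1% FCS containing compound in 0.1% DMSO; 0.1% DMSO alone was the negative control. After 48 h, WST-1 was added and absorbance read at 450/620 nm after 45 min. Four experiments in duplicate.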
A general note: Tetrazolium assays rely on reduction of a dye to a coloured formazan, in cell work by metabolically active cells.

Data set [16] deals with HepG2. Kind of data set: Cytotoxicity against human HepG2 cells assessed as reduction in cell viability incubated for 48 hrs by WST-1 assay. The settings on record: HepG2, 48 h.
Data set [17] can be described thus: Half life in po dosed rat. The class given is ADME, organism-based. To be noted: in vivo.
The nature of data set [18]: Cmax in po dosed rat. The class given is ADME, organism-based. On the set-up: route oral. To be noted: in vivo.
Data set [19] is described as follows: Plasma concentration in mouse at 10 mg/kg, po measure after 3 hrs. The class given is ADME, organism-based. The method, boiled down: as §4

For the compound `CN(C)c1cccc(-c2oc(CCC(=O)O)nc2-c2ccccc2)c1`, the result in data set [1], in data set [2], in data set [3], in data set [4] and in data set [5] was inactive.

With `O=C(O)CCc1nc(-c2ccccc2)c(-c2ccccc2Cl)o1`, the EC50 – broadly, the midpoint of the concentration-response curve – in data set [6] turned out to be 17 µM; in data set [7], 19.1 µM. In addition, the result in data set [8] was inactive.

For `O=C(O)CCc1nc(-c2ccccc2)c(-c2cc(C(F)(F)F)cc(C(F)(F)F)c2)o1`, the EC50 turned out to be 0.05 µM in [6] and 50 nM in data set [9]. The solubility (in general, the concentration that dissolves in the medium under given conditions) at 1 h in data set [10] (phosphate buffer, pH 8) is 146 µg/mL (≈ 340 µM). In data set [11], the Stabilty entry is recorded as “Stable”. The values for the Activity (in data set [12]; in the data set on HepG2 [15]) were 4% and “Non-Toxic”, respectively. In addition, the half-life (commonly the time needed for the level to fall by half in the phase considered) in data set [13] was more than 180 min. Further, the Cmax (in general, the highest concentration seen after dosing) in data set [14] was 33000 ng/mL.

For `O=C(O)CCCCc1nc(-c2ccccc2)c(-c2ccccc2)o1`, the EC50 in data set [6] turned out to be 8.4 µM; in data set [7], 12.4 µM. Further, the outcome in data set [8] was inactive.

Consider `C=C(c1ccc(C(=O)O)cc1)c1cc2c(cc1C)C(C)(C)CCC2(C)C` [BEXAROTENE], for which, in the data set with HepG2 [16], the IC50 (as a rule, the midpoint of a concentration-inhibition curve) was determined as 20 µM. Also, the solubility in data set [10] (buffer, pH 8, 1 h) was 0.3 mg/L (≈ 0.861 µM). In addition, the half-life in data set [17] is 72 min. In [18], this compound showed a Cmax of 600 ng/mL.

Turning to `O=C(O)CCc1nc(-c2ccccc2Cl)c(-c2ccccc2)o1`, the results for the EC50 in [6] and in data set [7] were 36 µM and 48 µM, respectively. Besides, the outcome in data set [8] was inactive.

Regarding `O=C(O)CCc1cc(-c2cc(Cl)cc(Cl)c2)n(-c2ccc(Cl)cc2)n1`, the EC50 in data set [6] stood at 0.3 µM; in [9], 1500 nM. For the same compound, in [11], the Stabilty entry was “Stable”. Besides, the Activity in [12] was 15%; in the data set on HepG2 [15], “Non-Toxic”. This compound displayed a concentration at 3 h in data set [19] of 35000 ng/mL.
